Each structure is given as a SMILES string. ≈ marks a conversion by molar mass, not a printed value.

What is called MIC is the lowest concentration found to suppress growth. A low value points to a more susceptible organism.

One assay deals with Mycobacterium avium. Description: Minimum Inhibitory Concentration against drug-resistant strain of Mycobacterium tuberculosis avium. Type of assay: functional. The method, boiled down: (§1)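 MICs by microplate alamar blue assay against M. tuberculosis strains resistant to isoniazid (ATCC 35822), rifampin (ATCC 35838), ethambutol, kanamycin or ciprofloxacin, drug-sensitive strain Erdman, and M. avium (ATCC 25291). MIC = minimum concentration giving 90% growth inhibition.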

For assay [1], the system named is Mycobacterium tuberculosis. Description: Minimum Inhibitory Concentration against drug-resistant strain of Mycobacterium tuberculosis Erdman. Format: functional. The method, boiled down:
as §1

For the compound `Clc1nc(-c2ccco2)c2ncn(Cc3ccccc3)c2n1`, the MIC stood at 25 µg/mL (≈ 80.5 µM) in the assay on Mycobacterium avium and 12.5 µg/mL (≈ 40.2 µM) in assay [1].

Values taken from ChEMBL document CHEMBL1135898, “Synthesis and antimycobacterial activity of 6-arylpurines: the requirements for the N-9 substituent in active antimycobacterial purines” (J Med Chem, 2002).
